LMPTP inh: blocks human LMPTP phosphatase. P24666. recombinant LMPTP-A, OMFP fluorogenic substrate, fluorescence intensity. inhibition, % at 20 µM. actives 0.22% (n = 360,000). AID 651560;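 active = compounds that cut the enzyme signal by at least half of the control window in the single-dose screen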;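 note: plate controls were DMSO wells with enzyme plus substrate for no effect and substrate without enzyme for full effect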
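test system = LMPTP-A | amount = 0.625 nM LMPTP-A final | reagent = fluorogenic phosphatase substrate OMFP at 400 µM final | incubation = 50 min at room temperature | benchmarks = no-enzyme low control, uninhibited high control | medium = Bis-Tris pH 6.0, DTT, detergent | signal = fluorescence intensity of OMFP turnover product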
SUMO1-SIM PPI: SUMO1-SIM interaction modulation; P63165; SUMO1 binding to a labelled peptide, TR-FRET, 1 h; inhibition, % at 20 µM; actives 0.33% (n = 360,000); in the data active = inhibition above about 37%
Scp-1 inhibitor: blocks human Scp-1 phosphatase activity; Q9GZU7; actives 0.88% (n = 340,000); inhibition, % at 20 µM; Recombinant Scp1, phosphopeptide, malachite green phosphate absorbance;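 active = inhibition above about 50% at 20 µM, limit read from the data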;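 note: plate controls were DMSO wells with enzyme for no effect and wells lacking enzyme for full effect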
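Material: truncated SCP-1 phosphatase (76-261aa) / Buffer or medium: 50 mM Tris acetate pH 5.5, 0.005% Tween-20, 10 mM MgCl2 / Compound dosing: one concentration, 20 µM, with 1.0% DMSO / Incubation: 45 min room-temperature reaction, 5 min colour, 30 min stabiliser / Detection: colorimetric free-phosphate detection, absorbance 630 nm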
FAS-TE inh: FAS thioesterase (human) inhibition. recombinant FAS-TE, OMFH fluorogenic substrate, fluorescence endpoint. inhibition, % at 15 µM. actives 0.67% (n = 360,000);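 active = compounds whose normalised, plate-corrected inhibition of enzyme fluorescence in the single-dose primary screen is 50% or more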;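 note: 0% = DMSO with enzyme and 100% = substrate without enzyme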
STEP block: STEP (human) phosphatase inhibition | recombinant STEP, OMFP fluorogenic substrate, fluorescence | inhibition, % at 20 µM | actives 0.25% (n = 360,000) | AID 588621;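 active = inhibition at 20 µM, scaled per plate between control wells, above about 37%, limit read from the data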;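 note: 0% = DMSO with enzyme and substrate and 100% = substrate only without enzyme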
Target sequence (P54829 whole entry, looked up): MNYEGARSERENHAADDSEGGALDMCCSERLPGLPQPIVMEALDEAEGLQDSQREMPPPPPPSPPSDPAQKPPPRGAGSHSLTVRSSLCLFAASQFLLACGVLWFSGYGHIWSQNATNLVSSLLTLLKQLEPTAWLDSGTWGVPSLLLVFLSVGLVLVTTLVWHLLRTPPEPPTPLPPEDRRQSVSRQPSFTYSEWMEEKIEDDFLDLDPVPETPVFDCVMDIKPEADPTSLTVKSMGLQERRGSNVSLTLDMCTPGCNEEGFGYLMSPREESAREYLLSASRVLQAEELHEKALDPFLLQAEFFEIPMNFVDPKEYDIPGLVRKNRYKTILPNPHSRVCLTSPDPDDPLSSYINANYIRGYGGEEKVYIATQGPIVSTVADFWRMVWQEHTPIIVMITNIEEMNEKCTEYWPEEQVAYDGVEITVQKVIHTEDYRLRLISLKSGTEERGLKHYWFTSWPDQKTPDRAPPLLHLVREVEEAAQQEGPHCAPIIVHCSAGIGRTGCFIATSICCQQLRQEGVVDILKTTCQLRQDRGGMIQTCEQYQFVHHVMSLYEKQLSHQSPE
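Assay system: isolated STEP enzyme. Buffer or medium: pH 6.0 Bis-Tris with DTT and Tween 20. Also added: fluorogenic phosphatase substrate OMFP at 25 µM final. Dosing: 20 µM, 1% DMSO. Timing: 20 min reaction, room temperature, in the dark. Measured by: fluorescence intensity, excitation 480 nm, emission 540 nm. Evaluation: normalized % inhibition.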
Starred values were filed as active, the others as inactive; ! = not active in a repeat. Compounds with a hit are over-represented: about 1.9% of the library has one in this group of screens.

For Nc1nnc(SCCCC(=O)c2ccc(Br)cc2)s1 the results were LMPTP inh 0, SUMO1-SIM PPI 43*, Scp-1 inhibitor 5, FAS-TE inh -7 and STEP block 0.
Screening Cn1ncc2c1NC(c1ccc(F)cc1)SCC2=O (configuration not stated) returned LMPTP inh -1, SUMO1-SIM PPI -2, FAS-TE inh -8 and STEP block -1.
CCCN(CCC)C(=O)CC(c1ccc(F)cc1)c1ccco1 (configuration not stated) was read as LMPTP inh 1, SUMO1-SIM PPI -3, Scp-1 inhibitor -9, FAS-TE inh 2 and STEP block 48*.
CC(Nc1nc(-c2ccc(F)cc2)cs1)c1nc2cc(C(F)(F)F)ccc2n1CCOCCO (configuration not stated) was read as LMPTP inh 2, SUMO1-SIM PPI 1, Scp-1 inhibitor -2, FAS-TE inh 16 and STEP block 0.
`CC(=O)Nc1ccc(S(=O)(=O)Nc2cccc(-n3cnnn3)c2)cc1` gave LMPTP inh 0, SUMO1-SIM PPI -12, Scp-1 inhibitor -8, FAS-TE inh -3 and STEP block -4.
For CC(=O)N(C)/C=C1\Sc2ccccc2C1=O the results were LMPTP inh 1, SUMO1-SIM PPI -17, Scp-1 inhibitor -11, FAS-TE inh -6 and STEP block 1.
O=S(=O)(/C=C/C=C/S(=O)(=O)c1ccccc1)c1ccccc1 was read as LMPTP inh 0, SUMO1-SIM PPI 41*, Scp-1 inhibitor 0, FAS-TE inh 2 and STEP block 1.
`COC(=O)C1=C(COc2ccccc2)NC(=O)NC1c1ccc(Cl)cc1` (configuration not stated) gave Scp-1 inhibitor 22.
Screening COc1ccc(N2C(=O)C(Cl)=C(Oc3cccc(OC)c3)C2=O)cc1 returned LMPTP inh 0, SUMO1-SIM PPI 12, Scp-1 inhibitor -3, FAS-TE inh 52* and STEP block -1.
For Cc1ccc(C(CC(=O)c2ccc(Cl)cc2)C(=O)O)cc1 (configuration not stated) the results were LMPTP inh -1, SUMO1-SIM PPI 3, Scp-1 inhibitor -7, FAS-TE inh -3 and STEP block -1.
Screening CC(C)(C)n1ncc2c(=O)n(Cc3cccc(Cn4cnc5c(cnn5C(C)(C)C)c4=O)c3F)cnc21 returned LMPTP inh 0, SUMO1-SIM PPI 4, Scp-1 inhibitor 2, FAS-TE inh 55* and STEP block 2.
Screening C/C(=N\NC(=O)c1ccccc1O)c1cccc(NC(=O)c2ccccc2)c1 returned LMPTP inh 0, SUMO1-SIM PPI 6, Scp-1 inhibitor -7, FAS-TE inh -4 and STEP block 6.
Screening O=C(NCCN1CCOCC1)C1CCN(S(=O)(=O)N2CCCCC2)CC1 returned LMPTP inh 0, SUMO1-SIM PPI 64*, Scp-1 inhibitor 1, FAS-TE inh -7 and STEP block 0.
COc1ccc(NC(C)=[N+](C)CCNS(=O)(=O)c2ccc(Cl)cc2)cc1Cl was read as LMPTP inh -1, SUMO1-SIM PPI 4, Scp-1 inhibitor 1, FAS-TE inh -4 and STEP block -2.
Screening O=C(O)/C=C/C(=O)Nc1ccc(-c2ccccc2)cc1 returned LMPTP inh -3, SUMO1-SIM PPI 5, FAS-TE inh -10 and STEP block -2.
Screening CC1=NOC(=O)/C1=C\c1ccc(-c2cccc(Cl)c2)o1 returned LMPTP inh 4, SUMO1-SIM PPI 40*, Scp-1 inhibitor -4, FAS-TE inh -8 and STEP block 8.
Screening CCC(C)NC(=O)CSc1nc2cc3c(cc2c(=O)n1Cc1ccco1)OCO3 (configuration not stated) returned LMPTP inh -1, SUMO1-SIM PPI 42*, Scp-1 inhibitor -5, FAS-TE inh -5 and STEP block -1.
For CC(C)NC(=O)C(C)N1CCN(S(=O)(=O)c2ccc3ccccc3c2)CC1 (configuration not stated) the results were LMPTP inh 0, SUMO1-SIM PPI -5, Scp-1 inhibitor 7, FAS-TE inh -3 and STEP block -1.
`CCN(CC)CCOC(=O)c1ccc(N/C=C(/C#N)c2nc(-c3ccc4c(c3)OCO4)cs2)cc1` gave LMPTP inh 22, SUMO1-SIM PPI 65*, Scp-1 inhibitor 8, FAS-TE inh -8 and STEP block 86*.
Screening COCCNC(=O)C(=O)NCC1OCCN1S(=O)(=O)c1cc(F)ccc1F (configuration not stated) returned LMPTP inh 0, SUMO1-SIM PPI 3, Scp-1 inhibitor -4, FAS-TE inh 0 and STEP block 1.
Screening COC(=O)C1=C(C(=O)OC)[C@@H]2N(Cc3ccccc3)c3ccccc3[C@@]23C[C@@H](C(=O)OC)N(C(=O)c2ccc(Br)cc2)C3=N1 returned LMPTP inh 1, SUMO1-SIM PPI 2, Scp-1 inhibitor -11, FAS-TE inh 84* and STEP block 2.
Screening Cc1cc2cc(CNC(=O)c3ccc4c(c3)OCO4)ccc2n1C returned LMPTP inh 55*, SUMO1-SIM PPI -22, Scp-1 inhibitor -1, FAS-TE inh -7 and STEP block 0.
For Nc1ccc(C(=O)N/N=C\c2cc(N=Nc3cccc4ccccc34)ccc2O)cc1 the results were LMPTP inh 4, SUMO1-SIM PPI 65*, Scp-1 inhibitor 38, FAS-TE inh 14 and STEP block 10.
`CN(C)c1ccc(C=c2c3cc(O)ccc3n3c2cc(-c2ccccc2)[n+]3C)cc1` gave LMPTP inh 94*, SUMO1-SIM PPI 69*, Scp-1 inhibitor 7, FAS-TE inh 11 and STEP block 14.
For Cc1noc(C)c1COc1ccccc1C(=O)NCCOc1ccccc1 the results were LMPTP inh -7, SUMO1-SIM PPI -7, Scp-1 inhibitor -4, FAS-TE inh -1 and STEP block 2.
Screening CC#CCN1c2ccccc2[C@]23C[C@@H](C(=O)OC)N(C(=O)OCC)C2=NC(C(=O)OC)=C(C(=O)OC)[C@H]13 returned LMPTP inh 1, SUMO1-SIM PPI -6, Scp-1 inhibitor -3, FAS-TE inh -8 and STEP block -1.
`CC(C)Oc1ccc(-c2nc(NCC3CCCO3)c3ccccc3n2)cc1` (configuration not stated) gave LMPTP inh 51*, SUMO1-SIM PPI 4, Scp-1 inhibitor -4, FAS-TE inh 42 and STEP block 0.
CCCOc1ccc(C(=O)Nc2cc(S(=O)(=O)N3CCOCC3)ccc2N2CCN(CC)CC2)cc1OC was read as LMPTP inh -8, SUMO1-SIM PPI -16, Scp-1 inhibitor -2, FAS-TE inh -1 and STEP block 0.
Screening N[C@@H](Cc1cc(I)c(Oc2ccc(O)c(I)c2)c(I)c1)C(=O)O returned LMPTP inh 32, SUMO1-SIM PPI 40*!, Scp-1 inhibitor 27, FAS-TE inh 50 and STEP block -3.
